Measured values reported in ChEMBL document CHEMBL5712910, “Histone methyltransferases EHMT1 and EHMT2 (GLP/G9A) maintain PARP inhibitor resistance in high-grade serous ovarian carcinoma” (Clin Epigenetics, 2019).
The source made the active and inactive calls. No cut-off for these calls is given here.

Key:
Olaparib-resistant PEO1 [1] = experiment: Induction of cell cycle arrest in human Olaparib-resistant PEO1 cells assessed as accumulation of cells in S phase pretreated for 72 hrs by vehicle follwed by compound addition at 1 uM incubated for 72 hrs by propidium iodide staining based flow cytometry analysis (reference value: 21.5%); type: functional
Olaparib-resistant PEO1 [2] = experiment: Inhibition of EHMT1/2 in human Olaparib-resistant PEO1 cells assessed as reduction in Cyclin B1 protein level at 1 uM for 72 hrs by immunoblot analysis; type: functional, cell-based
Outline: (§1)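 PEO1-OR cells were treated with olaparib and/or UNC0642 as for the cell-cycle experiment. Total RIPA lysates were immunoblotted for cell-cycle proteins, and band intensity was normalized to actin, relative to the non-pretreated control.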

Olaparib-resistant PEO1 [3] = experiment: Induction of cell cycle arrest in human Olaparib-resistant PEO1 cells assessed as accumulation of cells in S phase pretreated for 72 hrs by UNC0642 follwed by compound addition at 1 uM incubated for 72 hrs by propidium iodide staining based flow cytometry analysis (reference value: 21.9%); type: functional
Olaparib-resistant PEO1 [4] = experiment: Antitumor activity against human Olaparib-resistant PEO1 cells assessed as H3K9me2 protein level at 500 nM for 72 hrs by immunofluorescence analysis; type: functional, cell-based
Outline: (§2)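 PEO1-OR cells treated 72 h with DMSO or UNC0642 at two-fold dilutions from 2 μM to 125 nM. Histone extracts immunoblotted for H3K9me2, with H3K27me3 as a specificity check; densitometry normalized to total H3. For immunofluorescence, cells were fixed on coverslips in 4% paraformaldehyde and permeabilized with 0.2% Triton X-100, with DAPI counterstain.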

[5] = target: T1, Histone-lysine N-methyltransferase EHMT1 (Homo sapiens) (UniProt Q9H9B1); experiment: Inhibition of EHMT1 in human Olaparib-resistant PEO1 cells assessed as reduction in CDC25C phosphorylation at 1 uM for 72 hrs by immunoblot analysis; type: cell-based; outline: as §1
T1 sequence (whole entry): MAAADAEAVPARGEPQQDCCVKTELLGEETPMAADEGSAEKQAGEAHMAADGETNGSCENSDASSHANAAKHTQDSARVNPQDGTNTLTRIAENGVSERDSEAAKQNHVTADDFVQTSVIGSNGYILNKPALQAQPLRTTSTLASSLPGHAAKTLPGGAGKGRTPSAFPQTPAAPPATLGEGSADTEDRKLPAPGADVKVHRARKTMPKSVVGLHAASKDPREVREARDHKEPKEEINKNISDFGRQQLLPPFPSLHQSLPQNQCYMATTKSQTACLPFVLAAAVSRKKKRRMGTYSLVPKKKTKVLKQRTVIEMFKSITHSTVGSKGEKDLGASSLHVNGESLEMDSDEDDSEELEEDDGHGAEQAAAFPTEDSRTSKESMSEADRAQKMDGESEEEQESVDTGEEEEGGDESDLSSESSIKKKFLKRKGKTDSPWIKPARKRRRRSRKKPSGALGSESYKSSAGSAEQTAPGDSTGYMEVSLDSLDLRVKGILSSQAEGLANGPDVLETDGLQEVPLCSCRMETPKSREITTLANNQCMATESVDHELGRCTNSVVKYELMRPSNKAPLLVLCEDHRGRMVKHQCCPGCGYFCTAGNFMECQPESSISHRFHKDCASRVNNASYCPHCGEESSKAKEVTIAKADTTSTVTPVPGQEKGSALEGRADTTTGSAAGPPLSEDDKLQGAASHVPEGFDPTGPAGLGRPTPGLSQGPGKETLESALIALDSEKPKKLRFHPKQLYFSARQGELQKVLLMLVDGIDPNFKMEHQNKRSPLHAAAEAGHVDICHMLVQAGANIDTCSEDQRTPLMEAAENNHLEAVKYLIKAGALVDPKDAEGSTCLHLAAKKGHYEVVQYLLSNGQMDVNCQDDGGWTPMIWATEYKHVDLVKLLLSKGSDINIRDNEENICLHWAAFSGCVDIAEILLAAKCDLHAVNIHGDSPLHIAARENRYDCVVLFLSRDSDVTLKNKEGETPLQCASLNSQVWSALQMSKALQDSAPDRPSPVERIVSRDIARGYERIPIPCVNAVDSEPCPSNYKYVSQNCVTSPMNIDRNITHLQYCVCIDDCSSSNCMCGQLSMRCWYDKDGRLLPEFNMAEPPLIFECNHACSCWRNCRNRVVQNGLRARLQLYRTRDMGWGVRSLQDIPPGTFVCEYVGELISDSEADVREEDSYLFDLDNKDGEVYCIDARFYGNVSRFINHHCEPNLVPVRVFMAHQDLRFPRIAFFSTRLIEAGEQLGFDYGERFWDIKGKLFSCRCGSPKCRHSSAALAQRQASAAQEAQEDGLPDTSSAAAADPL

Olaparib-resistant PEO1 [6] = experiment: Inhibition of EHMT1/2 in human Olaparib-resistant PEO1 cells assessed as reduction in Cyclin A protein level at 1 uM for 72 hrs by immunoblot analysis; type: functional, cell-based; outline: as §1
Olaparib-resistant PEO1 [7] = experiment: Induction of cell cycle arrest in human Olaparib-resistant PEO1 cells assessed as accumulation of cells in G2 phase pretreated for 72 hrs by vehicle follwed by compound addition at 1 uM incubated for 72 hrs by propidium iodide staining based flow cytometry analysis (reference value: 20.7%); type: functional
Olaparib-resistant PEO1 [8] = experiment: Antitumor activity against human Olaparib-resistant PEO1 cells assessed as H3K9me2 protein level for 72 hrs by immunoblot analysis; type: functional, cell-based; outline: as §2
Olaparib-resistant PEO1 [9] = experiment: Induction of cell cycle arrest in human Olaparib-resistant PEO1 cells assessed as accumulation of cells in G2 phase pretreated for 72 hrs by UNC0642 follwed by compound addition at 1 uM incubated for 72 hrs by propidium iodide staining based flow cytometry analysis (reference value: 23.2 %); type: functional
Olaparib-resistant PEO1 [10] = experiment: Induction of cell cycle arrest in human Olaparib-resistant PEO1 cells assessed as accumulation of cells in G1 phase pretreated for 72 hrs by vehicle follwed by compound addition at 1 uM incubated for 72 hrs by propidium iodide staining based flow cytometry analysis (reference value: 54.7%); type: functional
Olaparib-resistant PEO1 [11] = experiment: Inhibition of EHMT1/2 in human Olaparib-resistant PEO1 cells assessed as reduction in total CDC25C protein level at 1 uM for 72 hrs by immunoblot analysis; type: functional, cell-based; outline: as §1
Olaparib-resistant PEO1 [12] = experiment: Induction of cell cycle arrest in human Olaparib-resistant PEO1 cells assessed as accumulation of cells in G1 phase pretreated for 72 hrs by UNC0642 follwed by compound addition at 1 uM incubated for 72 hrs by propidium iodide staining based flow cytometry analysis (reference value: 52.9%); type: functional

In the case of `COc1cc2c(NC3CCN(C(C)C)CC3)nc(N3CCC(F)(F)CC3)nc2cc1OCCCN1CCCC1`, the Activity (Olaparib-resistant PEO1 [1]) is reported as 22.8%, the Activity (Olaparib-resistant PEO1 [2]) is reported as “Active” and the Activity (Olaparib-resistant PEO1 [3]) is reported as 23.4%. The Activity (Olaparib-resistant PEO1 [4]) was “Active”, the inhibition [5] was “Active” and the Activity (Olaparib-resistant PEO1 [6]) was “Active”. For the same molecule, the Activity (Olaparib-resistant PEO1 [7]) was 21.5%, the Activity (Olaparib-resistant PEO1 [8]) was “Active” and the Activity (Olaparib-resistant PEO1 [9]) was 22.5%. For the same molecule, the Activity (Olaparib-resistant PEO1 [10]) was 53.3%, the Activity (Olaparib-resistant PEO1 [11]) was “Active” and the Activity (Olaparib-resistant PEO1 [12]) was 51.7%.
